Legend:
[1] = tested on: U2OS; assay: Multiplex assay against U2OS; format: toxicity, cell-based; conditions: human
Outline: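 Compound was added to live cells that had been stained at seeding with Hoechst33342, BioTracker Green Microtubule Cytoskeleton Dye, MitoTracker Red and Annexin V Alexa Fluor 680, and imaging followed on a CQ1 microscope at 37°C and 5% CO2. CellPathfinder machine-learning gating divided cells into Hoechst high-intensity objects or normal cells, normal cells into healthy, pyknosed or fragmented nuclei, and pyknosed cells into mitotic or apoptotic. Tubulin, mitochondrial-mass and membrane-permeability phenotypes are per cents of healthy-nucleus cells.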

[2] = tested on: Fibroblast; assay: Incucyte cell viability with human fibroblast; format: toxicity, cell-based; conditions: 10 µM, compound concentration 10 uM; also: filed as whole numbers so only -1 and 0 and 1 occur
[3] = 12 h, 1 µM, compound concentration 1 uM, replicate 1
[4] = 12 h, 1 µM, compound concentration 1 uM, replicate 2
[5] = 12 h, 10 µM, compound concentration 10 uM, replicate 1
[6] = 12 h, 10 µM, compound concentration 10 uM, replicate 2
[7] = 24 h, 1 µM, compound concentration 1 uM, replicate 1
[8] = 24 h, 1 µM, compound concentration 1 uM, replicate 2
[9] = 24 h, 10 µM, compound concentration 10 uM, replicate 1
[10] = 24 h, 10 µM, compound concentration 10 uM, replicate 2
[11] = 48 h, 1 µM, compound concentration 1 uM, replicate 1
[12] = 48 h, 1 µM, compound concentration 1 uM, replicate 2
[13] = 48 h, 10 µM, compound concentration 10 uM, replicate 1
[14] = 48 h, 10 µM, compound concentration 10 uM, replicate 2

## Cc1nc(Cc2cccc(C(F)(F)F)c2)sc1-c1ccc(C(N)=O)nc1 [TP-024n]
[1]; [3]
  Population Apoptotic (%): 58%
  Population Fragmented Nuclei (%): 8%
  Population Healthy Nuclei (%): 85%
  Population Hoechst High Intensity Objects (%): 5%
  Population Membrane Permeable-Phenotype (%): 5%
  Population Mitochondria Different-Phenotype (%): 10%
  Population Mitotic Cells (%): 41%
  Population Normal (%): 94%
  Population Pyknosed Nuclei (%): 6%
  Population Tubulin-Different-Phenotype (%): 9%
  Total Cell Count: 159
[1]; [4]
  Population Apoptotic (%): 50%
  Population Fragmented Nuclei (%): 0%
  Population Healthy Nuclei (%): 94%
  Population Hoechst High Intensity Objects (%): 11%
  Population Membrane Permeable-Phenotype (%): 2%
  Population Mitochondria Different-Phenotype (%): 18%
  Population Mitotic Cells (%): 50%
  Population Normal (%): 88%
  Population Pyknosed Nuclei (%): 5%
  Population Tubulin-Different-Phenotype (%): 16%
  Total Cell Count: 130
[1]; [5]
  Population Apoptotic (%): 45%
  Population Healthy Nuclei (%): 68%
  Population Hoechst High Intensity Objects (%): 6%
  Population Membrane Permeable-Phenotype (%): 3%
  Population Mitochondria Different-Phenotype (%): 27%
  Population Mitotic Cells (%): 54%
  Population Normal (%): 93%
  Population Pyknosed Nuclei (%): 13%
  Population Tubulin-Different-Phenotype (%): 22%
  Total Cell Count: 186
[1]; [6]
  Population Apoptotic (%): 66%
  Population Fragmented Nuclei (%): 17%
  Population Healthy Nuclei (%): 67%
  Population Hoechst High Intensity Objects (%): 4%
  Population Membrane Permeable-Phenotype (%): 9%
  Population Mitochondria Different-Phenotype (%): 21%
  Population Mitotic Cells (%): 33%
  Population Normal (%): 95%
  Population Pyknosed Nuclei (%): 14%
  Population Tubulin-Different-Phenotype (%): 11%
  Total Cell Count: 44
[1]; [7]
  Population Apoptotic (%): 46%
  Population Fragmented Nuclei (%): 6%
  Population Healthy Nuclei (%): 86%
  Population Hoechst High Intensity Objects (%): 4%
  Population Membrane Permeable-Phenotype (%): 3%
  Population Mitochondria Different-Phenotype (%): 8%
  Population Mitotic Cells (%): 53%
  Population Normal (%): 95%
  Population Pyknosed Nuclei (%): 6%
  Population Tubulin-Different-Phenotype (%): 8%
  Total Cell Count: 164
[1]; [8]
  Population Apoptotic (%): 50%
  Population Fragmented Nuclei (%): 5%
  Population Healthy Nuclei (%): 91%
  Population Hoechst High Intensity Objects (%): 5%
  Population Membrane Permeable-Phenotype (%): 1%
  Population Mitochondria Different-Phenotype (%): 7%
  Population Mitotic Cells (%): 50%
  Population Pyknosed Nuclei (%): 3%
  Population Tubulin-Different-Phenotype (%): 15%
  Total Cell Count: 126
[1]; [9]
  Population Apoptotic (%): 42%
  Population Fragmented Nuclei (%): 19%
  Population Membrane Permeable-Phenotype (%): 8%
  Population Mitochondria Different-Phenotype (%): 23%
  Population Mitotic Cells (%): 57%
  Population Pyknosed Nuclei (%): 21%
  Population Tubulin-Different-Phenotype (%): 16%
  Total Cell Count: 241
[1]; [10]
  Population Apoptotic (%): 44%
  Population Fragmented Nuclei (%): 14%
  Population Healthy Nuclei (%): 58%
  Population Hoechst High Intensity Objects (%): 2%
  Population Membrane Permeable-Phenotype (%): 25%
  Population Mitochondria Different-Phenotype (%): 32%
  Population Mitotic Cells (%): 55%
  Population Normal (%): 97%
  Population Pyknosed Nuclei (%): 26%
  Population Tubulin-Different-Phenotype (%): 22%
  Total Cell Count: 60
[1]; [11]
  Population Apoptotic (%): 32%
  Population Healthy Nuclei (%): 88%
  Population Hoechst High Intensity Objects (%): 3%
  Population Membrane Permeable-Phenotype (%): 2%
  Population Mitochondria Different-Phenotype (%): 8%
  Population Mitotic Cells (%): 68%
  Population Normal (%): 96%
  Population Pyknosed Nuclei (%): 6%
  Population Tubulin-Different-Phenotype (%): 7%
  Total Cell Count: 160
[1]; [12]
  Population Apoptotic (%): 33%
  Population Fragmented Nuclei (%): 4%
  Population Healthy Nuclei (%): 92%
  Population Hoechst High Intensity Objects (%): 4%
  Population Membrane Permeable-Phenotype (%): 3%
  Population Mitochondria Different-Phenotype (%): 10%
  Population Mitotic Cells (%): 66%
  Population Normal (%): 95%
  Population Pyknosed Nuclei (%): 3%
  Population Tubulin-Different-Phenotype (%): 14%
  Total Cell Count: 122
[1]; [13]
  Population Apoptotic (%): 55%
  Population Fragmented Nuclei (%): 20%
  Population Healthy Nuclei (%): 56%
  Population Hoechst High Intensity Objects (%): 5%
  Population Membrane Permeable-Phenotype (%): 10%
  Population Mitochondria Different-Phenotype (%): 19%
  Population Mitotic Cells (%): 44%
  Population Normal (%): 94%
  Population Pyknosed Nuclei (%): 22%
  Population Tubulin-Different-Phenotype (%): 13%
  Total Cell Count: 386
[1]; [14]
  Population Apoptotic (%): 72%
  Population Fragmented Nuclei (%): 17%
  Population Healthy Nuclei (%): 69%
  Population Hoechst High Intensity Objects (%): 6%
  Population Membrane Permeable-Phenotype (%): 32%
  Population Mitochondria Different-Phenotype (%): 32%
  Population Mitotic Cells (%): 27%
  Population Normal (%): 93%
  Population Pyknosed Nuclei (%): 13%
  Population Tubulin-Different-Phenotype (%): 35%
  Total Cell Count: 93
[2]; 6 h, replicate number 1, timepoint 6 hours
  Growth Rate: 0
[2]; 12 h, replicate number 1, timepoint 12 hours
  Growth Rate: 0
[2]; 18 h, replicate number 1, timepoint 18 hours
  Growth Rate: 0
[2]; 24 h, replicate number 1, timepoint 24 hours
  Growth Rate: 0
